BindingDB's records for doi:10.1021/jm9600205 (National Institute of Diabetes, 1996)

Target: Adenosine receptor A2a (Rattus norvegicus, UniProt P30543)
Assay: Displacement of [3H]-CGS- 21680 binding to Adenosine A2A receptor in rat striatal membranes
In short: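 Adenosine deaminase (3 units/mL) present during preparation, 30 min preincubation at 30 °C and incubation. At least five competitor concentrations over 3 orders of magnitude.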

Sequence of Adenosine receptor A2a (P30543 whole entry): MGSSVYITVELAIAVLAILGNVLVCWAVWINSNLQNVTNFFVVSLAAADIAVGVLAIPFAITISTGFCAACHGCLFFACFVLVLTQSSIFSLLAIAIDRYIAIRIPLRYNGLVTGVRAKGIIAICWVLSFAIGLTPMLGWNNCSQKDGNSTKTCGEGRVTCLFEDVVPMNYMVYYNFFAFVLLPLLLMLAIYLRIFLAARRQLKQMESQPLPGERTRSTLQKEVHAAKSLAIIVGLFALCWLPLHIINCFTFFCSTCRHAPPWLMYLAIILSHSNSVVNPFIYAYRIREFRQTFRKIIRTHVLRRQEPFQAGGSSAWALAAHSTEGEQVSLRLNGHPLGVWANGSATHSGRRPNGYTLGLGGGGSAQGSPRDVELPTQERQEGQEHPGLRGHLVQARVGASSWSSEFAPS

Row | Ki [µM] | Structure (SMILES)
1 | 46.1 | CCOC(=O)C1=C(C)N=C(C)C(C(=O)OC)C1C (configuration not stated) [2,4,6-Trimethyl-1,4-dihydro-pyridine-3,5-dicarboxylic acid 3-ethyl ester 5-methyl ester]
2 | 35.9 | CCOC(=O)C1=C(c2ccccc2)N=C(C)C(C(=O)OCC)C1C (configuration not stated) [2,4-Dimethyl-6-phenyl-1,4-dihydro-pyridine-3,5-dicarboxylic acid diethyl ester]
